This is a sample that favours compounds with a hit; in the whole collection about 1.5% have one here.
APJ antag: antagonists of human apelin receptor APJ, primary screen, CHO-K1 cells, beta-arrestin complementation, luminescence. inhibition, % at 20 µM. actives 0.32% (n = 330,000);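 active = inhibition above about 40% at 20 µM, limit read from the data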;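 note: cells challenged with 10 nM apelin-13 agonist together with compound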
Target sequence (P35414 whole entry, looked up): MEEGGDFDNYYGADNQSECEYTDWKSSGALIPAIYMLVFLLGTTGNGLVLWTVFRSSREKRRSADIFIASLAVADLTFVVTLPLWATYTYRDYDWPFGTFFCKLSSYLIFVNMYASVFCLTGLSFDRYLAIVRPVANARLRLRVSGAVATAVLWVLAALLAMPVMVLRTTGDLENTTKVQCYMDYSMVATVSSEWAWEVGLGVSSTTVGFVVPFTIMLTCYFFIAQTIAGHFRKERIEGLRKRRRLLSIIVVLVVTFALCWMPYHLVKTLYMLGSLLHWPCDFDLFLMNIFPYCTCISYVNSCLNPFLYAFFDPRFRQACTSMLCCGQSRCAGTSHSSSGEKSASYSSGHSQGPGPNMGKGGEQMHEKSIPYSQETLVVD
EBI2 block: EBI2 receptor antagonists, beta-arrestin recruitment, primary screen, cell-based, luminescence, 7a,25-OHC stimulation, uHTS | actives 0.81% (n = 360,000) | inhibition, % at 5 µM | 7a,25-OHC stimulated | G-protein coupled receptor 183 (Homo sapiens), P32249 | AID 651636, 2012; in the data active = inhibition above about 38%;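 note: enzyme fragment complementation signal reports receptor beta-arrestin coupling in cells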
hiPSC survival: enhancers of single-cell hiPSC survival, primary screen, ATPlite luminescence; 100% = ROCK inhibitor wells, 0% = DMSO; survival enhancement, % at 20 µM; actives 0.044% (n = 360,000); AID 602274, 2012; in the data active = survival enhancement above about 18%;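 note: cells exposed to compounds for 16 hours before the ATP read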
APJ ag: agonists of human apelin receptor APJ, primary screen, CHO-K1 cells, PathHunter beta-arrestin, luminescence; P35414; 0% DMSO wells, 100% apelin; activation, % at 20 µM; actives 0.11% (n = 330,000); AID 2520, 2010;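 active = activation more than six SD over the plate average, tested at 20 µM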
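Assay system – PathHunter CHO-K1 APJ (AGTRL-1) beta-arrestin reporter cells · Compound – one dose, 20 µM compound, 1% DMSO · Timing – compound 90 min 25 °C, reagent 1 h · Measured by – luminescence from split beta-galactosidase complementation, Galacton Star/Emerald II substrate · Measure – beta-arrestin recruitment to APJ as agonist activity, luminescent signal · Benchmarks – DMSO vs Apelin-13 10 nM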
CCR6 antag: CCR6 receptor antagonists, primary screen, cell-based, CHO-K1, luminescence, beta-arrestin, uHTS | CHO-K1 CCR6 PathHunter beta-arrestin, CCL20-stimulated | inhibition, % at 20 µM | C-C chemokine receptor type 6 (Homo sapiens), P51684 | actives 0.49% (n = 340,000);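 active = compounds whose inhibition of the agonist-driven luminescence signal at 20 µM reaches about 50%, limit read from the data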;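 note: cells stimulated with CCL20 at 14 nM final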
CXCR6 block: CXCR6 receptor inhibitors, primary screen, cell-based, beta-arrestin, luminescence, CHO-K1 PathHunter, 1536-well. inhibition, % at 20 µM. actives 0.36% (n = 360,000). AID 602244, 2012; in the data active = inhibition above about 34%, passing the limit was not always enough;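 note: antagonist mode with CXCL16 agonist at 10 nM final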
Large screens that a line does not name were inactive.

Oc1c(C(c2ccccn2)N2CCCCC2)cc(Cl)c2cccnc12 (stereo not drawn)	CCR6 antag 63
O=C1OCCC1=COCCCCCOC=C1CCOC1=O	none (no result: APJ antag, APJ ag, CCR6 antag)
CCOC(=O)[C@]12CCC=C1N(Cc1ccco1)C(=O)[C@H](CC(=O)NCc1cccs1)C2	none (no result: APJ antag, APJ ag, CCR6 antag)
Cc1ccc(C(=O)ONc2ccc(N=NC(=O)c3ccccc3O)cc2)cc1	CCR6 antag 56
CN(C)C(=S)N=Nc1[nH]c2ccccc2c1O	CCR6 antag 63 (no result: EBI2 block, hiPSC survival, CXCR6 block)
O=C(COc1ccc(Cl)cc1)N1CCN(c2ccc([N+](=O)[O-])c(N3CCCCC3)c2)CC1	EBI2 block 78
Cc1c(N=NC2=C(O)CC(C)(C)CC2=O)c(=O)n(-c2ccccc2)n1C	CXCR6 block 61 (no result: CCR6 antag)
N#C/C(=C(/O)c1ccc([N+](=O)[O-])s1)c1nc2ccccc2[nH]1	CCR6 antag 63
COC(=O)c1cc(=O)n(Cc2ccco2)c(=Nc2ccc(F)c(Cl)c2)s1	EBI2 block 55
COc1ccccc1NC(=O)CCC(=O)OCc1cccc([N+](=O)[O-])c1	none
C[C@H](CO)N1C[C@H](C)[C@H](CN(C)Cc2ccc(Oc3ccccc3)cc2)Oc2cc(Br)ccc2S1(=O)=O	none (no result: APJ antag, APJ ag, CCR6 antag)
Oc1ccc(N=Nc2n[nH]c(-c3ccccc3)n2)cc1	none
Cc1ccc(C)c(Cn2nnc3c(=O)[nH]c(C4CCCN(S(=O)(=O)Cc5ccccc5)C4)nc32)c1 (stereo not drawn)	none
CCOc1ccc(CNC(=O)C2CCCN(S(=O)(=O)N3CC(C)CC(C)C3)C2)cc1OC (stereo not drawn)	none
CCOC(=O)Cc1csc(Nc2c(C)n(C)n(-c3ccccc3)c2=O)n1	CCR6 antag 69
Cc1ccc(C2=NOC(=O)/C2=C\C=C\c2ccccc2)cc1	CXCR6 block 48 (no result: APJ antag, APJ ag)
O=C(O)CCCN1C(=O)/C(=C/c2ccc(-c3nc4ccccc4s3)o2)SC1=S	EBI2 block 53
Cc1cc(C)c2c(c1)/C(=C/C(=O)c1ccc(Br)s1)C(=O)N2	EBI2 block 74
Cc1cccc2c1NC(=O)/C2=C\C(=O)c1cccs1	EBI2 block 43
COc1cc(CC(=O)N2CCN(S(=O)(=O)c3ccc(C(C)C)cc3)CC2)cc(OC)c1OC	none (no result: APJ antag, APJ ag, CCR6 antag)
CCOc1ccc(NC(=O)C2CCN(S(=O)(=O)c3c(C)noc3C)CC2)cc1	none
O=C(N/N=C/c1cc([N+](=O)[O-])ccc1O)c1cccc2cc[nH]c12	EBI2 block 63
O=C(c1cc2c(s1)-c1ccccc1OC2)N1CCCC1	none
CN1CCN(C(c2ccc(C(F)(F)F)cc2)c2cc(Cl)c3cccnc3c2O)CC1 (stereo not drawn)	none (no result: EBI2 block, hiPSC survival, CCR6 antag, CXCR6 block)
CN(C)c1ccc(/C=C2/C[N+](C)(C)C/C(=C/c3ccc(N(C)C)cc3)C2=O)cc1	CCR6 antag 62, CXCR6 block 49 (no result: APJ antag, APJ ag)
CCCN1CCN(C(=O)c2cc3c(s2)-c2ccccc2OC3)CC1	EBI2 block 88
CN1CCCC(OC(=O)c2cc(Cl)ccc2Cl)C1 (stereo not drawn)	none
COc1ccccc1CNC(=O)COC(=O)c1cc(C)nc2ccccc12	none
Cc1ccc(-c2noc(CSc3nnc(Cc4ccccc4)n3-c3ccc(Cl)cc3)n2)cc1	none
Cc1ccccc1NC(=O)CSc1nnc(C)c2ccccc12	none
CCCCCCNC(=O)c1cn(CC)c2cc(N3CCN(C)CC3)c(F)cc2c1=O	EBI2 block 45
COc1ccc(-n2c(=S)[nH]c3cc(C(=O)Nc4ccc(F)cc4)ccc3c2=O)c(OC)c1	none
COc1ccc(S(=O)(=O)Nc2cc3[nH]c(=O)oc3cc2C)cc1	none
CCOC(=O)c1cccc(C2=CC(=O)C[C@H](c3ccc(OC)cc3)C2)c1	none
COc1ccc(C(=O)CSc2nc3nn(-c4ccccc4)c(=O)c-3c3n2CCCCC3)c(OC)c1	none (no result: APJ antag, APJ ag, CCR6 antag)
CCN(CC)S(=O)(=O)c1ccc2oc(C(=O)NCc3ccc(F)cc3)c(C)c2c1	EBI2 block 50
N#Cc1ccc(OCC(=O)NNC(=S)NC2CCCCC2)cc1	none
Cc1ccc(NC(=O)/C(=C\c2ccc([N+](=O)[O-])cc2)NC(=O)c2ccccc2)cc1	hiPSC survival 58
Oc1ccc(N=Nc2nc(-c3ccccc3)c(-c3ccccc3)[nH]2)cc1	APJ antag 54, CCR6 antag 67, CXCR6 block 53
CCN(CC)S(=O)(=O)c1ccc(N=Nc2cc(C)cc(Br)c2O)cc1	CCR6 antag 58, CXCR6 block 42
CCOC(=O)C1CCCN(S(=O)(=O)c2cc(Br)cc3c2N(C(=O)CC)CC3)C1 (stereo not drawn)	none
O=C(CN1C(=O)COc2ccc(S(=O)(=O)N3CCCCCC3)cc21)NCc1ccc(F)cc1	none
O=C(NC(=S)Nc1cccnc1)c1ccccc1	none
COc1ccc2c(c1)sc1nc(-c3ccccc3)cn12	EBI2 block 40
O=C(NC(=S)Nc1ccc2oc(-c3cccnc3)nc2c1)c1cccc(Cl)c1	CCR6 antag 54
CC(C)C1Nc2c(O)cc(Cl)c([N+](=O)[O-])c2C2C=CCC21 (stereo not drawn)	CCR6 antag 50 (no result: APJ antag, APJ ag)
CCOc1ccc2oc(C(=O)N3CCN(c4ccccc4OCC)CC3)c(C)c2c1	none
C[C@H](NC(=O)c1ncn(C)c1C(=O)N[C@@H](C)c1ccccc1)c1ccccc1	none
O=C(CCC(=O)OCC(=O)c1ccc(Br)cc1)NC1CCCCC1	none
CCOc1ccc(C(=O)NC(=S)Nc2ccc(NC(=O)CC)cc2)cc1[N+](=O)[O-]	CCR6 antag 56
Cc1c(C(=O)NC(=S)Nc2ccc3c4c(cccc24)CC3)cccc1[N+](=O)[O-]	CCR6 antag 67
COc1cc(/C=C2\SC(N3CCC(C)CC3)=NC2=O)ccc1O	EBI2 block 40
Cc1ccc(C(=O)COC(=O)CCC(=O)Nc2cccc(Cl)c2)cc1[N+](=O)[O-]	CCR6 antag 53
COc1ccccc1CNC(=O)COC(=O)c1cc(-c2ccco2)nc2ccccc12	CCR6 antag 50
COC(=O)c1ccc2c(=O)n(CCCCCC(=O)N3CCN(c4ccccc4)CC3)c(=O)[nH]c2c1	APJ ag 38
O=S(CC(O)(c1ccccc1)c1ccccc1)CC(O)(c1ccccc1)c1ccccc1	none (no result: APJ antag, APJ ag, CCR6 antag)
Cn1c(Cl)c(/C=N/OC(=O)c2ccc(Cl)cc2)c2ccccc21	hiPSC survival 22
CCN1CCN(C(=O)CCCCCn2c(=O)[nH]c3cc(C(=O)OC)ccc3c2=O)CC1	none

Assay outcomes from PubChem.
